Reference: ChEMBL document CHEMBL4842369, “Synthesis, structure-activity relationship and antiviral activity of indole-containing inhibitors of Flavivirus NS2B-NS3 protease” (Eur J Med Chem, 2021)
The source made the active and inactive calls. No cut-off for these calls is given here.

Experiments:
Nonstructural protein 3 = Nonstructural protein 3 (Zika virus, UniProt A0A024AXB9); experiment: Inhibition of Zika virus recombinant NS2B (47 to 95 residues)/NS3 (1 to 177 residues) protease expressed in Escherichia coli BL21 using Bz-Nle-Lys-Lys-Arg-AMC as substrate preincubated for 10 mins by fluorescence-based biochemical assay
Chain of Nonstructural protein 3 (A0A024AXB9 whole entry, the tested form may be a part): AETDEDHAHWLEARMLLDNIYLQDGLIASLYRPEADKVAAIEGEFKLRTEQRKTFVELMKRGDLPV
Method in brief: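 ZIKV NS2B-NS3 protease at 1 nM, with 10 µM Bz-Nle-Lys-Lys-Arg-AMC in 20 mM HEPES pH 7.3 containing 0.05% Triton X-100. Compound at increasing concentrations in triplicate, pre-incubated with enzyme 10 min before substrate. Fluorescence (Ex 360/Em 460 nm) read every 30 s. IC50 from dose-response curve fit, 3 independent experiments, standard deviation.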

Zika virus = experiment: Antiviral activity against Zika virus infected in human U87 cells assessed as reduction in infectious virus in supernatant by measuring infection of Vero cells incubated with supernatant of viral infected U87 cells and measured following infection of supernatants with Vero cells for 7 days by MTT assay; type: functional; settings: U-87 MG, 168 h, time 7 day
Method in brief: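 U87 cells (2×10^4/well) in DMEM with 2% FBS, infected with ZIKV FLR strain (passage-3 stock) at MOI 0.01 for 1 h, then PBS-washed. Compound added in triplicate, 2 days at 37 °C. Half-log dilutions of supernatant put on Vero monolayers in quadruplicate for 7 days. CPE by microscopy then MTT. TCID50 from highest dilution infecting 2/4 wells. At least 2 independent experiments.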

Genome polyprotein [1] = biological target: Genome polyprotein (dengue virus type 2, UniProt P29990); experiment: Inhibition of Dengue virus 2 NS2B (50 to 95 residues)/NS3 (1 to 182 residues) protease expressed in Escherichia coli BL21 using Bz-Nle-Lys-Lys-Arg-AMC as substrate preincubated for 10 mins by fluorescence-based biochemical assay
Method in brief: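 Recombinant DENV-2 NS2B-NS3 protease assayed like the ZIKV protease. Bz-Nle-Lys-Lys-Arg-AMC substrate, compound pre-incubated with enzyme 10 min, fluorescence monitored at Ex 360/Em 460 nm. IC50 from dose-response fit of triplicate samples at increasing concentrations.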

U-87 MG = experiment: Cytotoxicity against human U87 cells assessed as inhibition of growth by MTT assay; type: cell-based; settings: u-87mg atcc
Genome polyprotein [2] = biological target: Genome polyprotein (West Nile virus, UniProt P06935); experiment: Inhibition of West Nile virus NS2B (49 to 96 residues)/NS3 (2 to 184 residues) protease expressed in Escherichia coli BL21 using Bz-Nle-Lys-Lys-Arg-AMC as substrate preincubated for 10 mins by fluorescence-based biochemical assay
Chain of Genome polyprotein (West Nile virus, UniProt P06935) (P06935 1371-1501 limits assumed): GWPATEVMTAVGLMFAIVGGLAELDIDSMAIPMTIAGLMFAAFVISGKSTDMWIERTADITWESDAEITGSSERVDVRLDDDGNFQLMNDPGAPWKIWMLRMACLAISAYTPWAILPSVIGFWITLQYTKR
Chain of Genome polyprotein (West Nile virus, UniProt P06935) (P06935 1502-2120 limits assumed): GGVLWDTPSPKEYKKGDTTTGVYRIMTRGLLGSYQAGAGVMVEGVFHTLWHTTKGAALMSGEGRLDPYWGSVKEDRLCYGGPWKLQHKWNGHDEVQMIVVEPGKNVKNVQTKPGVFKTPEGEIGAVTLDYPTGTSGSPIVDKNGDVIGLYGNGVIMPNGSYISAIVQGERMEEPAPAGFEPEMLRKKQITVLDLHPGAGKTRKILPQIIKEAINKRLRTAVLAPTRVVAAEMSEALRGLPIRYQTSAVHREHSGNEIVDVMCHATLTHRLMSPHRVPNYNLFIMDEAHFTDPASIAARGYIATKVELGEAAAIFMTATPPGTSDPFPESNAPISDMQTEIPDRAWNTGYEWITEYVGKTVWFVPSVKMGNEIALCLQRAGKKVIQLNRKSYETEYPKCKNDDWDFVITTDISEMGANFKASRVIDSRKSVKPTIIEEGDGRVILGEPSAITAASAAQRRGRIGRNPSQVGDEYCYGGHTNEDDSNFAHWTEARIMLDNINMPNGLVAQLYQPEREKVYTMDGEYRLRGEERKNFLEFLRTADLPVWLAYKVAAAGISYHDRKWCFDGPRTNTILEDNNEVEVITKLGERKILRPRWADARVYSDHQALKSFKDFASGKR
Method in brief: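 Recombinant WNV NS2B-NS3 protease, tested in the same way as the Zika protease assay. Compound was preincubated with enzyme for 10 min before Bz-Nle-Lys-Lys-Arg-AMC was added. Hydrolysis was followed as AMC fluorescence (Ex 360/Em 460 nm) read every 30 s. IC50 was derived by dose-response curve fitting.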

[3] = biological target: Genome polyprotein (dengue virus type 2) (UniProt P29990); experiment: Competitive inhibition of Dengue virus 2 NS2B (50 to 95 residues)/NS3 (1 to 182 residues) protease expressed in Escherichia coli BL21 using increased concentration of Bz-Nle-Lys-Lys-Arg-AMC substrate
Method in brief: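 Steady-state kinetics. Initial velocities were measured across a range of inhibitor concentrations and substrate levels. […] Fluorescence was read at Ex 360/Em 460 nm. An IC50 was fitted at each substrate level and plotted against substrate concentration to assign the mode of inhibition.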

O=C(NCC1CCNCC1)c1cc2cc(-c3cn[nH]c3)ccc2[nH]1
IC50 (Nonstructural protein 3): 6 µM

O=C(NCC1CCNCC1)c1cc2cc(-c3ccc(-c4ccoc4)cc3)ccc2[nH]1
IC50 (Nonstructural protein 3): 0.87 µM

O=C(NCC1CCNCC1)c1cc2ccc(-c3ccc(Oc4ccccc4)cc3)cc2[nH]1
EC68 (Zika virus): 2.5 µM
IC50 (Nonstructural protein 3): 1.6 µM
IC50 (Genome polyprotein [1]): 6.5 µM
CC50 (U-87 MG): > 10 µM
IC50 (Genome polyprotein [2]): 6.6 µM

O=C(NCC1CCNCC1)c1c[nH]c2ccc(-c3ccc(F)cc3F)cc12
IC50 (Nonstructural protein 3): > 50 µM

CC(C)(C)c1ccc(-c2cc3[nH]cc(C(=O)NC4CCNCC4)c3cc2-c2ccc(C(C)(C)C)cc2)cc1
IC50 (Nonstructural protein 3): 4.5 µM

CC(C)(C)c1ccc(-c2ccc3[nH]c(C(=O)NCC4CCNCC4)cc3c2)cc1
IC50 (Nonstructural protein 3): 7 µM

O=C(NCC1CCNCC1)c1c[nH]c2cc(-c3ccncc3)ccc12
IC50 (Nonstructural protein 3): 0.39 µM

O=C(NCC1CCNCC1)c1cc2ccc(-c3ccncc3)cc2[nH]1
IC50 (Nonstructural protein 3): 19.7 µM

O=C(NCC1CCNCC1)c1c[nH]c2cc(-c3ccc(-c4ccccc4)cc3)ccc12
EC68 (Zika virus): > 10 µM
IC50 (Nonstructural protein 3): 4.2 µM
CC50 (U-87 MG): > 10 µM

O=C(NC1CCNCC1)c1coc2cc(-c3ccoc3)ccc12
IC50 (Nonstructural protein 3): 2.86 µM

O=C(NCC1CCNCC1)c1cc2ccc(-c3ccoc3)cc2[nH]1
EC68 (Zika virus): 1 µM
IC50 (Nonstructural protein 3): 0.32 µM
IC50 (Genome polyprotein [1]): 1.6 µM
CC50 (U-87 MG): > 10 µM
IC50 (Genome polyprotein [2]): 5.7 µM
Activity [3]: inactive

O=C(NCC1CCNCC1)c1cc2ccc(-c3ccsc3)cc2[nH]1
IC50 (Nonstructural protein 3): 6.4 µM

O=C(NCC1CCNCC1)c1c[nH]c2cc(-c3ccc(F)cc3)ccc12
IC50 (Nonstructural protein 3): > 50 µM

O=C(NCC1CCNCC1)c1cc2ccc(-c3ccc(CO)cc3)cc2[nH]1
EC68 (Zika virus): > 10 µM
IC50 (Nonstructural protein 3): 3.1 µM
CC50 (U-87 MG): > 10 µM

O=C(NCC1CCNCC1)c1cc2ccc(-c3ccc(OC(F)(F)F)cc3)cc2[nH]1
EC68 (Zika virus): > 10 µM
IC50 (Genome polyprotein [1]): 10.7 µM
CC50 (U-87 MG): > 10 µM
IC50 (Genome polyprotein [2]): 16 µM

O=C(NCC1CCNCC1)c1cc2ccc(C3=CCOCC3)cc2[nH]1
IC50 (Nonstructural protein 3): 2.2 µM

O=C(NCC1CCNCC1)c1c[nH]c2cc(-c3ccc(CN4CCCCC4)cc3)ccc12
EC68 (Zika virus): 10 µM
IC50 (Nonstructural protein 3): 3.1 µM
IC50 (Genome polyprotein [1]): 49.7 µM
CC50 (U-87 MG): > 10 µM
IC50 (Genome polyprotein [2]): 32 µM

CC(C)(C)c1ccc(-c2ccc3c(ccn3Cc3ccc(-c4ccoc4)cc3)c2)cc1
IC50 (Nonstructural protein 3): > 50 µM

CC(C)(C)c1ccc(-c2ccc3[nH]cc(C(=O)NCC4CCNCC4)c3c2)cc1
IC50 (Nonstructural protein 3): 11 µM

COc1ccc(-c2ccc3cc(C(=O)NCC4CCNCC4)[nH]c3c2)cc1
IC50 (Nonstructural protein 3): 1 µM
IC50 (Genome polyprotein [1]): 10.6 µM
IC50 (Genome polyprotein [2]): 20.1 µM

N#Cc1ccc(-c2ccc3[nH]cc(C(=O)NC4CCNCC4)c3c2)cc1
IC50 (Nonstructural protein 3): > 50 µM

O=C(NCC1CCNCC1)c1cc2ccc(C3=CCNCC3)cc2[nH]1
IC50 (Nonstructural protein 3): 21 µM

O=C(NCC1CCNCC1)c1c[nH]c2nc(-c3ccc(CN4CCCCC4)cc3)ccc12
EC68 (Zika virus): 10 µM
IC50 (Nonstructural protein 3): 0.45 µM
IC50 (Genome polyprotein [1]): 9.2 µM
CC50 (U-87 MG): > 10 µM
IC50 (Genome polyprotein [2]): 8.6 µM

N#Cc1cccc(-c2ccc3[nH]c(C(=O)NCC4CCNCC4)cc3c2)c1
IC50 (Nonstructural protein 3): 30.5 µM

O=C(NCC1CCNCC1)c1cc2ccc(-c3cn[nH]c3)cc2[nH]1
EC68 (Zika virus): > 10 µM
IC50 (Nonstructural protein 3): 0.99 µM
IC50 (Genome polyprotein [1]): 10.3 µM
CC50 (U-87 MG): > 10 µM
IC50 (Genome polyprotein [2]): 3.5 µM

NC(=O)c1ccc(-c2ccc3cc(C(=O)NCC4CCNCC4)[nH]c3c2)cc1
IC50 (Nonstructural protein 3): 7.1 µM

N#Cc1ccc(-c2ccc3c(C(=O)NCC4CCNCC4)c[nH]c3c2)cc1
IC50 (Nonstructural protein 3): 21.8 µM
IC50 (Genome polyprotein [1]): 12 µM
IC50 (Genome polyprotein [2]): 50.5 µM

O=C(NCC1CCNCC1)c1c[nH]c2nc(-c3ccncc3)ccc12
IC50 (Nonstructural protein 3): 1.9 µM

O=C(NCC1CCNCC1)c1cc2ccc(-c3cccnc3)cc2[nH]1
IC50 (Nonstructural protein 3): 27.2 µM

O=C(NCC1CCNCC1)c1cc2cc(-c3ccc(N4CCCCC4)cc3)ccc2[nH]1
IC50 (Nonstructural protein 3): 11.4 µM
IC50 (Genome polyprotein [1]): 40.2 µM
IC50 (Genome polyprotein [2]): 31 µM

O=C(NCC1CCNCC1)c1c[nH]c2ccc(-c3ccc(F)cc3)cc12
IC50 (Nonstructural protein 3): > 50 µM

O=C(NCC1CCNCC1)c1cc2ccccc2[nH]1
IC50 (Nonstructural protein 3): 24.6 µM

O=C(NCC1CCNCC1)c1cc2cc(-c3ccc(N4CCOCC4)cc3)ccc2[nH]1
IC50 (Nonstructural protein 3): 33 µM

O=C(NCC1CCNCC1)c1cc2cc(-c3ccc(CN4CCCCC4)cc3)ccc2[nH]1
IC50 (Nonstructural protein 3): 4.7 µM
